Converted amounts (≈) assume the structure as drawn.
Key:
[1] = tested on: Aspergillus fumigatus; experiment: In vitro evaluation of minimum inhibitory concentration against Aspergillus fumigatus 33; format: functional
Procedure, shortened: (§1)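 Stocks are 800 μg/mL in 50% ethanol. Each plate gets 10 μL of inoculum at 10^5 cfu/mL. Incubation at 25 °C, 48 h for yeasts and 120 h for dermatophytes and molds. Organisms are ATCC strains or clinical isolates.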

[2] = tested on: Aspergillus niger; experiment: In vitro evaluation of minimum inhibitory concentration against Aspergillus niger 18; format: functional; settings: Aspergillus niger; read-out: MIC; procedure, shortened: as §1
[3] = tested on: Pichia kudriavzevii; experiment: In vitro evaluation of minimum inhibitory concentration against Candida krusei 70; format: functional; settings: Pichia kudriavzevii; read-out: MIC; procedure, shortened: as §1
[4] = tested on: Candida parapsilosis; experiment: In vitro evaluation of minimum inhibitory concentration against Candida parapsilosis 61; format: functional; procedure, shortened: as §1
[5] = tested on: Candida tropicalis; experiment: In vitro evaluation of minimum inhibitory concentration against Candida tropicalis 2.11; format: functional; procedure, shortened: as §1
[6] = tested on: Kluyveromyces marxianus; experiment: In vivo Evaluation of minimum inhibitory concentration against Candida pseudotropicalis 13; format: functional; procedure, shortened: as §1
[7] = tested on: Mus sp.; experiment: In vivo evaluation of % survival rate after peroral administration on 3rd day at dose 0.5 mg/kg; format: functional; settings: route oral
[8] = tested on: Mus sp.; experiment: In vivo evaluation of % survival rate after peroral administration on 3rd day at dose 1 mg/kg; format: functional; settings: for Survival: route oral, 1 mg/kg
[9] = tested on: Mus sp.; experiment: In vivo evaluation of % survival rate after peroral administration on 5th day at dose 0.5 mg/kg; format: functional; settings: route oral
[10] = tested on: Mus sp.; experiment: In vivo evaluation of % survival rate after peroral administration on 5th day at dose 1 mg/kg; format: functional; settings: route oral, 1 mg/kg
[11] = tested on: Mus musculus; experiment: In vivo evaluation of % survival rate after peroral administration on 7th day at dose 0.5 mg/kg; format: functional; settings: route oral, 0.5 mg/kg
[12] = tested on: Mus sp.; experiment: In vivo evaluation of % survival rate after peroral administration on 7th day at dose 1 mg/kg; format: functional; settings: route oral, 1 mg/kg
[13] = tested on: Mus sp.; experiment: In vivo evaluation of % survival rate after peroral administration on 9th day at dose 0.5 mg/kg; format: functional; settings: route oral, 0.5 mg/kg
[14] = tested on: Mus sp.; experiment: In vivo evaluation of % survival rate after peroral administration on 9th day at dose 1 mg/kg; format: functional; settings: route oral, 1 mg/kg
[15] = tested on: Microsporum canis; experiment: In vitro evaluation of minimum inhibitory concentration against Microsporum canis 47; format: functional; procedure, shortened: as §1
[16] = tested on: Nannizzia gypsea; experiment: In vitro evaluation of minimum inhibitory concentration against Microsporum gypseum 22; format: functional; procedure, shortened: as §1
[17] = tested on: Rattus norvegicus; experiment: In vivo evaluation of antifungal activity against vaginal candidosis in rat at dose 0.1 mg/kg on 10th day; format: functional
Procedure, shortened: (§2)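 Groups of 10 female Wistar rats given estradiol 25 mg/kg sc on day -5, then vaginally inoculated with C. albicans on day 0. Infection is confirmed by culture of day-3 swabs. Compound is dosed orally once daily on days 3–5; controls get vehicle. Cure is scored by culture of vaginal swabs taken on days 10 and 15.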

[18] = tested on: Rattus norvegicus; experiment: In vivo evaluation of antifungal activity against vaginal candidosis in rat at dose 0.1 mg/kg on 15th day; format: functional; procedure, shortened: as §2
[19] = tested on: Rattus norvegicus; experiment: In vivo evaluation of antifungal activity in against vaginal candidosis in rat at dose 0.25 mg/kg on 10th day; format: functional
Procedure, shortened: (§3)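 Groups of 10 female Wistar rats given estradiol 25 mg/kg sc on day -5, infected intravaginally with C. albicans by sterile swab on day 0; infection confirmed on day 3 by swab culture (TSB, then Sabouraud agar). Oral dosing once daily on days 3, 4, 5; vehicle controls. Vaginal swabs cultured on days 10 and 15; read-out % cured (culture-negative).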

[20] = tested on: Rattus norvegicus; experiment: In vivo evaluation of antifungal activity in against vaginal candidosis in rat at dose 0.25 mg/kg on 15th day; format: functional; procedure, shortened: as §3
[21] = tested on: Nakaseomyces glabratus; experiment: In vitro evaluation of minimum inhibitory concentration against Torulopsis glabrata 78; format: functional; procedure, shortened: as §1
[22] = tested on: Trichophyton benhamiae; experiment: In vitro evaluation of minimum inhibitory concentration against Trichophyton mentagrophytes 23; format: functional, Arthroderma benhamiae; procedure, shortened: as §1
[23] = tested on: Trichophyton rubrum; experiment: In vitro evaluation of minimum inhibitory concentration against Trichophyton rubrum 90; format: functional; procedure, shortened: as §1
[24] = tested on: Rhodotorula mucilaginosa; experiment: In vitro evaluation of minimum inhibitory concentration against Rhodotorula rubra 16; format: functional; procedure, shortened: as §1
[25] = tested on: Aspergillus flavus; experiment: In vitro evaluation of minimum inhibitory concentration against Aspergillus flavus 19; format: functional; settings: Aspergillus flavus; read-out: MIC; procedure, shortened: as §1
[26] = tested on: Candida albicans; experiment: In vitro evaluation of minimum inhibitory concentration against Candida albicans 76; format: functional; procedure, shortened: as §1
[27] = tested on: Candida albicans; experiment: In vivo evaluation of minimum inhibitory concentration against Candida albicans 406; format: functional
Procedure, shortened: (§4)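 Broth macrodilution MIC following NCCLS M27-P, in RPMI-1640 buffered with 0.165 M MOPS. Fluconazole was dissolved in water and other drugs in DMSO. C. parapsilosis ATCC 22019 served as the reference strain in every run. MIC was the lowest concentration giving turbidity at or below the 80% inhibition standard.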

[28] = tested on: Candida albicans; experiment: In vivo evaluation of minimum inhibitory concentration against Candida albicans 60; format: functional; procedure, shortened: as §4
[29] = tested on: Meyerozyma guilliermondii; experiment: In vitro evaluation of minimum inhibitory concentration against Candida guilliermondii 26; format: functional; procedure, shortened: as §1
[30] = tested on: Nakaseomyces glabratus; experiment: In vivo Evaluation of minimum inhibitory concentration against Torulopsis glabrata 78; format: functional; settings: in the assay text read “In vitro” for “In vivo”; procedure, shortened: as §1
[31] = tested on: Kluyveromyces marxianus; experiment: In vitro evaluation of minimum inhibitory concentration against Candida pseudotropicalis 13; format: functional; procedure, shortened: as §1
[32] = tested on: Mus musculus; experiment: In vivo evaluation of % survival rate after peroral administration on 3rd day at dose 5 mg/kg; format: functional; settings: route oral
[33] = tested on: Mus musculus; experiment: In vivo evaluation of % survival rate after peroral administration on 5th day at dose 5 mg/kg; format: functional; settings: route oral
[34] = tested on: Mus musculus; experiment: In vivo evaluation of % survival rate after peroral administration on 9th day at dose 5 mg/kg; format: functional; settings: route oral
[35] = tested on: Mus musculus; experiment: In vivo evaluation of % survival rate after peroral administration on 7th day at dose 5 mg/kg; format: functional; settings: route oral
[36] = tested on: Rattus norvegicus; experiment: In vivo evaluation of antifungal activity against vaginal candidosis in rat at dose 0.25 mg/kg on 10th day; format: functional; procedure, shortened: as §3
[37] = tested on: Rattus norvegicus; experiment: In vivo evaluation of antifungal activity against vaginal candidosis in rat at dose 0.5 mg/kg on 10th day; format: functional
Procedure, shortened: (§5)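 Female Wistar rats, 10 per group, received estradiol 25 mg/kg sc on day -5. On day 0 they were infected intravaginally with C. albicans by sterile swab. Infection was confirmed on day 3 by culturing the swab in TSB and then on Sabouraud agar. Oral dosing was once daily on days 3, 4 and 5; controls got vehicle only. Vaginal swabs taken on days 10 and 15 were cultured and read the next day.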

[38] = tested on: Rattus norvegicus; experiment: In vivo evaluation of antifungal activity against vaginal candidosis in rat at dose 0.5 mg/kg on 15th day; format: functional; procedure, shortened: as §5
[39] = tested on: Rattus norvegicus; experiment: In vivo evaluation of antifungal activity against vaginal candidosis in rat at dose 0.25 mg/kg on 15th day; format: functional; procedure, shortened: as §3
[40] = Candida tropicalis, read-out: MIC

C[C@H]1N(C(=O)c2ccc(C(F)(F)F)cc2)CCO[C@@]1(Cn1cncn1)c1ccc(F)cc1F (stereo in doubt)
MIC [1]: 10 µg/mL (≈ 21.4 µM)
MIC [2]: 40 µg/mL (≈ 85.8 µM)
MIC [3]: 80 µg/mL (≈ 172 µM)
MIC [4]: 2.5 µg/mL (≈ 5.36 µM)
MIC [5, 40]: > 80 µg/mL
MIC [6]: 40 µg/mL (≈ 85.8 µM)
survival at 0.5 mg/kg [7]: 100%
survival at 1 mg/kg ([8]; Mus sp., po): 100%
survival at 0.5 mg/kg [9]: 100%
Survival [10]: 100%
Survival [11]: 100%
Survival [12]: 100%
Survival [13]: 100%
Survival [14]: 100%
MIC [15]: 10 µg/mL (≈ 21.4 µM)
MIC [16]: 20 µg/mL (≈ 42.9 µM)
Cure rate [17]: 10%
Cure rate [18]: 20%
Cure rate [19]: 40%
Cure rate [20]: 60%
MIC [21]: 40 µg/mL (≈ 85.8 µM)
MIC [22]: 10 µg/mL (≈ 21.4 µM)
MIC [23]: 10 µg/mL (≈ 21.4 µM)
MIC [24]: >80 µg/mL
MIC [25]: > 80 µg/mL

C[C@H]1N(C(=O)c2ccc(C(F)(F)F)cc2)CC(=O)O[C@@]1(Cn1cncn1)c1ccc(Cl)cc1Cl (stereo in doubt; (+)-32a)
MIC [26]: >80 µg/mL
MIC [27]: >80 µg/mL
MIC [28]: >80 µg/mL
MIC [29]: >80 µg/mL
MIC [4]: >80 µg/mL
MIC [5]: >80 µg/mL
Survival [8]: 0%
Survival [10]: 0%
Survival [12]: 0%
Survival [14]: 0%
MIC [30]: > 80 µg/mL
MIC [31]: >80 µg/mL

C[C@H]1N(C(=O)c2ccc(C(F)(F)F)cc2)C[C@H](O)O[C@@]1(Cn1cncn1)c1ccc(F)cc1F (stereo in doubt; (+)-39a)
MIC [27]: >80 µg/mL
MIC [28]: >80 µg/mL
MIC [4]: >80 µg/mL
survival at 5 mg/kg [32]: 40%
survival at 5 mg/kg [33]: 0%
survival at 5 mg/kg [34]: 0%
MIC [31]: >80 µg/mL
survival at 5 mg/kg [35]: 0%

C[C@H]1N(C(=O)c2ccc(C(F)(F)F)cc2)CC(=O)O[C@@]1(Cn1cncn1)c1ccc(Cl)cc1Cl (stereo in doubt; (-)-32a)
MIC ([1]; Aspergillus fumigatus, read-out: MIC): > 80 µg/mL
MIC [2]: > 80 µg/mL
MIC [26]: 20 µg/mL (≈ 39 µM)
MIC [27]: 5 µg/mL (≈ 9.74 µM)
MIC [28]: 10 µg/mL (≈ 19.5 µM)
MIC ([29]; Meyerozyma guilliermondii, read-out: MIC): 80 µg/mL (≈ 156 µM)
MIC [3]: > 80 µg/mL
MIC ([4]; Lodderomyces parapsilosis, read-out: MIC): 40 µg/mL (≈ 77.9 µM)
MIC [5, 40]: 40 µg/mL (≈ 77.9 µM)
Survival [8]: 100%
Survival [10]: 100%
Survival [12]: 70%
Survival [14]: 10%
MIC ([15]; Microsporum canis, read-out: MIC): > 80 µg/mL
MIC ([16]; Nannizzia gypsea, read-out: MIC): > 80 µg/mL
Cure rate [36]: 70%
Cure rate [37]: 80%
Cure rate [38]: 100%
MIC ([21]; Nakaseomyces glabratus, read-out: MIC): > 80 µg/mL
MIC ([22]; Trichophyton benhamiae, read-out: MIC): > 80 µg/mL
MIC ([23]; Trichophyton rubrum, read-out: MIC): > 80 µg/mL
MIC ([24]; Rhodotorula mucilaginosa, read-out: MIC): > 80 µg/mL
MIC [31]: 10 µg/mL (≈ 19.5 µM)
MIC [25]: > 80 µg/mL
Cure rate [39]: 70%
